Bioassay records as filed in PubChem.
Sampled rows, rich in hits. Any-hit rate of the full collection: about 5.1%.
STAT1 act-1 – increases IFN-gamma driven STAT1 reporter signal; activation (% of control), % at 5.5 µM; AID 932; NIH 3T3 STAT1-luciferase reporter, luminescence; 100% = IFN-gamma alone, no compound; 200,000 tested, 2.6% active;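 active means activation above the screen-wide mean activation plus 3 SD, cut at about 130% in these data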
NF-kB expr up – NF-kB expression increase, human neuronal cells | AID 1239 | fold change at 12.5 µM | NF-kB reporter expression; active compounds read high | 190,000 tested, 1.6% active; in the data active means fold change above about 3.3
APP 5'UTR act – APP 5'UTR luciferase reporter activation; SH-SY5Y APP 5'UTR luciferase reporter, luminescence; zero percent = DMSO vehicle wells; 190,000 tested, 1% active; activation, % at 2 µM;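 active means activation above a set limit, based on mean plus 3 SD of controls, cut at about 140% in these data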
STAT3 act-1 – increases IL-6 driven STAT3 reporter signal; U3A cells, IL-6 STAT3-luciferase reporter, luminescence; 100% = signal with IL-6 EC80 alone; activation (% of control), % at 5.6 µM; 190,000 tested, 0.91% active; AID 871;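 active means activation above the screen-wide mean of compound activation plus 3 SD, cut at about 130% in these data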
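Material: STAT3-luciferase reporter U3A cells. Controls: IL-6-treated wells, 100% activation. Read-out: % activation versus median of IL-6-stimulated wells. Probe or stimulus: IL-6 stimulus at 33 ng/mL final. Timing: compound 1 h, then IL-6 6 h at 37 °C. Signal: reporter luminescence signal.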
STAT1 inh – reduces IFN-gamma driven STAT1 reporter signal. 200,000 tested, 0.35% active. AID 920. inhibition, % at 5.5 µM. NIH 3T3 STAT1-luciferase reporter, luminescence;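 active means inhibition above a set limit, the mean inhibition across all tested compounds plus 3 SD, cut at about 34% in these data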
STAT3 blocker – STAT3 signaling inhibition; U3A cells, IL-6 STAT3-luciferase reporter, luminescence; host cell line lacks STAT1; 190,000 tested, 0.89% active; AID 862; inhibition, % at 5.5 µM;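 active means inhibition above the mean inhibition across all screened compounds plus 3 SD, cut at about 44% in these data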
STAT3 act-2 – STAT3 activation, confirmation assay; shares compounds with STAT3 act-1; U3A STAT3-luciferase reporter, IL-6 potentiation, luminescence; U3A cells lack STAT1; 100 means same as IL-6 alone; potentiation (% of control), % at 5.7 µM; 1,200 tested, 64% active;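 active means percent activation of the STAT3 luciferase reporter above a set limit taken from the earlier primary screen, cut at about 130% in these data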
NFkB act STAT3ct – NF-kappaB activation in STAT3 activator counter-screen; shares compounds with STAT3 act-1; human cells, NF-kappaB reporter activation; activation (% of control), % at 5.7 µM; 1,200 tested, 11% active; AID 1309; in the data active means activation above about 120%;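 further: reporter induced by TNF-alpha stimulation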
STAT1 act-2 – counter-screen for STAT3 activators: STAT1 activation | 1,200 tested, 13% active | activation (% of control), % at 5.7 µM | shares compounds with STAT3 act-1 | AID 1318 | NIH 3T3 STAT1-luciferase reporter, IFN-gamma, luminescence;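 active means activation above the solvent-only control well mean plus 3 SD, set per screening run, cut at about 120% in these data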
Hits are given with their value.

How did CCn1c(SCc2nc3ccccc3s2)nnc1-c1ccccc1 do in these assays?
STAT1 act-1: inactive; NF-kB expr up: inactive; APP 5'UTR act: inactive; STAT3 act-1: 171; STAT1 inh: inactive; STAT3 blocker: inactive; STAT3 act-2: 145; NFkB act STAT3ct: inactive; STAT1 act-2: 134

Results for COC(=O)c1cccc(C(=O)Nc2ccc(C)cc2Br)n1 ?
STAT1 act-1: inactive; NF-kB expr up: inactive; APP 5'UTR act: inactive; STAT3 act-1: 141; STAT1 inh: inactive; STAT3 blocker: inactive; STAT3 act-2: inactive; NFkB act STAT3ct: inactive; STAT1 act-2: inactive

What do the screens show for `O=C(CCl)N1CCN2C(=O)c3ccccc3C12c1ccc(Cl)cc1` (stereo not drawn)?
STAT1 act-1: inactive; NF-kB expr up: inactive; APP 5'UTR act: inactive; STAT3 act-1: inactive; STAT1 inh: inactive; STAT3 blocker: inactive

What do the screens show for `CC(=O)NC1=NN(C(C)=O)C(c2ccc(C)cc2)S1` (stereo not drawn)?
STAT1 act-1: inactive; NF-kB expr up: inactive; APP 5'UTR act: inactive; STAT3 act-1: inactive; STAT1 inh: inactive; STAT3 blocker: inactive

Results for O=C(CN1CCOCC1)N1CCN(c2ccc3ccccc3n2)CC1 ?
STAT1 act-1: inactive; NF-kB expr up: inactive; APP 5'UTR act: inactive; STAT1 inh: inactive

Results for Cc1ccc(OCCCCNC2CCCCC2)c(C)c1 ?
STAT1 act-1: inactive; NF-kB expr up: inactive; APP 5'UTR act: inactive; STAT3 act-1: inactive; STAT1 inh: inactive; STAT3 blocker: inactive

How did Cn1nc(CC(=O)NCc2ccc(F)cc2)c2ccccc2c1=O do in these assays?
STAT1 act-1: inactive; NF-kB expr up: inactive; APP 5'UTR act: inactive; STAT3 act-1: inactive; STAT1 inh: inactive; STAT3 blocker: inactive

How did Cc1ccccc1Cn1cc(NC(=O)CSc2nc3c(c(C(F)(F)F)n2)CCc2ccccc2-3)cn1 do in these assays?
STAT1 act-1: inactive; NF-kB expr up: inactive; APP 5'UTR act: inactive; STAT3 act-1: inactive; STAT1 inh: inactive; STAT3 blocker: inactive

Results for c1ccc(-n2cnnc2SCc2nc3ccccc3s2)cc1 ?
STAT1 act-1: inactive; NF-kB expr up: inactive; APP 5'UTR act: inactive; STAT3 act-1: 140; STAT1 inh: inactive; STAT3 blocker: inactive; STAT3 act-2: 152; NFkB act STAT3ct: 122; STAT1 act-2: 132

What do the screens show for `CCOc1ccccc1CN1CCN(Cc2cc3ccccc3[nH]2)CC1CCO` (stereo not drawn)?
STAT1 act-1: inactive; NF-kB expr up: inactive; APP 5'UTR act: inactive; STAT3 act-1: 136; STAT1 inh: inactive; STAT3 blocker: inactive; STAT3 act-2: 150; NFkB act STAT3ct: inactive; STAT1 act-2: inactive

Results for CC1=NN(c2ccc(Cl)cc2)C(=O)C1C(c1cccc(O)c1)c1c(C)[nH]n(-c2ccc(Cl)cc2)c1=O (stereo not drawn) ?
STAT1 act-1: inactive; NF-kB expr up: inactive; STAT3 act-1: 146; STAT1 inh: inactive; STAT3 blocker: inactive; STAT3 act-2: 160; NFkB act STAT3ct: inactive; STAT1 act-2: inactive

How did O=C(CN1CCCC1)Nc1ccc(-c2nc3cc(NC(=O)CN4CCCC4)ccc3o2)cc1 do in these assays?
STAT1 act-1: inactive; NF-kB expr up: inactive; APP 5'UTR act: inactive; STAT3 act-1: 150; STAT1 inh: inactive; STAT3 blocker: inactive; STAT3 act-2: 138; NFkB act STAT3ct: 130; STAT1 act-2: 161

Results for O=C(NNC1=C(C(=O)C(F)(F)F)CCC1)c1ccccc1O ?
STAT1 act-1: inactive; NF-kB expr up: inactive; APP 5'UTR act: inactive; STAT3 act-1: 177; STAT1 inh: inactive; STAT3 blocker: inactive; STAT3 act-2: 148; NFkB act STAT3ct: inactive; STAT1 act-2: inactive

How did O=C(O/N=C\c1ccc(N2CCOCC2)c([N+](=O)[O-])c1)c1ccccc1Cl do in these assays?
STAT1 act-1: inactive; NF-kB expr up: inactive; APP 5'UTR act: inactive; STAT3 act-1: inactive; STAT1 inh: inactive; STAT3 blocker: inactive

What do the screens show for `FC(F)(F)c1ccc(C2Nc3cccc4cccc(c34)N2)cc1`?
STAT1 act-1: inactive; NF-kB expr up: inactive; APP 5'UTR act: inactive; STAT3 act-1: 142; STAT1 inh: inactive; STAT3 blocker: inactive; STAT3 act-2: 160; NFkB act STAT3ct: inactive; STAT1 act-2: inactive

Results for COc1cccc(-c2nc(Oc3cccc(C)c3C)c3ccccc3n2)c1O ?
STAT1 act-1: inactive; NF-kB expr up: inactive; APP 5'UTR act: inactive; STAT3 act-1: 140; STAT1 inh: inactive; STAT3 blocker: inactive; STAT3 act-2: 136; NFkB act STAT3ct: inactive; STAT1 act-2: inactive

Results for CCCCOCCCNS(=O)(=O)c1ccccc1 ?
STAT1 act-1: inactive; NF-kB expr up: inactive; APP 5'UTR act: inactive; STAT3 act-1: inactive; STAT1 inh: inactive; STAT3 blocker: inactive

Results for O=C(CNc1cccc2ccccc12)N/N=C/c1ccc(OC(=O)/C=C/c2ccco2)cc1 ?
STAT1 act-1: inactive; NF-kB expr up: inactive; APP 5'UTR act: inactive; STAT3 act-1: 156.3; STAT1 inh: inactive; STAT3 blocker: inactive; STAT3 act-2: inactive; NFkB act STAT3ct: inactive; STAT1 act-2: inactive

What do the screens show for `O=[N+]([O-])c1cccc(-c2nc(-c3ccncc3)no2)c1`?
STAT1 act-1: inactive; NF-kB expr up: inactive; APP 5'UTR act: inactive; STAT3 act-1: inactive; STAT1 inh: inactive; STAT3 blocker: inactive

What do the screens show for `O=C(CSc1cccc[n+]1[O-])N1CCCCCC1`?
STAT1 act-1: inactive; NF-kB expr up: inactive; APP 5'UTR act: inactive; STAT3 act-1: inactive; STAT1 inh: inactive; STAT3 blocker: inactive

How did O=C(COC(=O)/C=C/c1ccccc1[N+](=O)[O-])NCC(F)(F)F do in these assays?
STAT1 act-1: inactive; NF-kB expr up: inactive; APP 5'UTR act: inactive; STAT3 act-1: 149.9; STAT1 inh: inactive; STAT3 blocker: inactive; STAT3 act-2: 162.5; NFkB act STAT3ct: inactive; STAT1 act-2: inactive

Results for CCOc1ccc2ccccc2c1/C=N/NC(=O)CC1(C)OCCCO1 ?
STAT1 act-1: inactive; NF-kB expr up: inactive; APP 5'UTR act: inactive; STAT3 act-1: inactive; STAT1 inh: inactive; STAT3 blocker: inactive

How did Nc1ccccc1Sc1nc2ccccc2[nH]1 do in these assays?
STAT1 act-1: inactive; NF-kB expr up: inactive; APP 5'UTR act: inactive; STAT3 act-1: 136; STAT1 inh: inactive; STAT3 blocker: inactive; STAT3 act-2: 159; NFkB act STAT3ct: inactive; STAT1 act-2: inactive
